These results are taken from ChEMBL document CHEMBL1140906, “Examination of the biological role of the alpha(2-->6)-linked sialic acid in gangliosides binding to the myelin-associated glycoprotein (MAG)” (J Med Chem, 2009).

The structures appear in SMILES notation.

The target of one assay is T1, Myelin-associated glycoprotein (Homo sapiens, UniProt P20916).
T1 sequence (P20916 whole entry): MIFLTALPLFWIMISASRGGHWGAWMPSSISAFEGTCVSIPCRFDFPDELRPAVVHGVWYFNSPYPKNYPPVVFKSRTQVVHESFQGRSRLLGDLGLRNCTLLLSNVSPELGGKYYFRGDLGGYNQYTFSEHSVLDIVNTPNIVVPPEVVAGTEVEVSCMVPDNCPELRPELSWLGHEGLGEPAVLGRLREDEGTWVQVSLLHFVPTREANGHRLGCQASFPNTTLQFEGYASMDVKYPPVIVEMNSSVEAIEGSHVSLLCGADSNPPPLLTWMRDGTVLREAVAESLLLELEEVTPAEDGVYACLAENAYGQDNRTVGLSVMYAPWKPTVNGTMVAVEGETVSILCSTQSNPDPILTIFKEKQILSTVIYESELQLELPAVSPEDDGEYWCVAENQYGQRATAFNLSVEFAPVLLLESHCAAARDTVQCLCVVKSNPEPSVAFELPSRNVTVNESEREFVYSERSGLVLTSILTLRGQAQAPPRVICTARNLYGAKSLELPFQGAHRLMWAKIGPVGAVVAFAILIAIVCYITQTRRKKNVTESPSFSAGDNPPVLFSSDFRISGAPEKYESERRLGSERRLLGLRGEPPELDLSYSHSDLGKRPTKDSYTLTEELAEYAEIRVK
Put plainly: Binding affinity to human IgG Fc-domain tagged MAG N-terminal domain expressed in CHO cells by surface plasmon resonance. The gist of the method:
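Fc-MAGd1-3 (three N-terminal MAG domains fused to human IgG Fc, CHO-expressed, protein A-purified) captured on an immobilized anti-human IgG Fc antibody on CM5 chip; reference surface prepared in parallel.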
A general note: In SPR one partner is held on a chip, and binding of the other changes the refractive index at the surface.
The term Kd denotes a measure of binding affinity in units of concentration. Read a high Kd as weaker binding. In turn, `CC(=O)N[C@H]1[C@H]([C@@H](O)[C@H](O)CNC(=O)c2ccccc2)O[C@@](O[C@H]2[C@@H](O)[C@@H](CO)O[C@@H](O[C@H]3[C@@H](O)[C@@H](CO)O[C@@H](OCC[Si](C)(C)C)[C@@H]3O)[C@@H]2O)(C(=O)O)C[C@@H]1O` showed a Kd of 32.6 µM.

For the compound `CC(=O)N[C@H]1[C@H]([C@@H](O)[C@H](O)CNC(=O)c2ccc(Cl)cc2)O[C@@](O[C@H]2[C@@H](O)[C@@H](CO)O[C@@H](O[C@@H]3CCO[C@H](COCc4ccc(-c5ccccc5)cc4)[C@@H]3O)[C@@H]2O)(C(=O)O)C[C@@H]1O`, binding was characterised by a dissociation constant (Kd) of 2.83 µM.

`CC(=O)N[C@H]1[C@H]([C@@H](O)[C@H](O)CNC(=O)c2ccccc2)O[C@@](O[C@H]2[C@@H](O)[C@@H](CO)O[C@@H](O[C@@H]3CCO[C@H](COCc4ccc(-c5ccccc5)cc4)[C@@H]3O)[C@@H]2O)(C(=O)O)C[C@@H]1O`: binding was characterised by a dissociation constant (Kd) of 5 µM.

A further assay has as its target T2, Myelin-associated glycoprotein (Homo sapiens) (UniProt P20916).
T2 sequence (whole entry): T1 sequence (P20916 whole entry)
Put plainly: Inhibition of human IgG Fc-domain tagged MAG N-terminal domain expressed in CHO cells assessed as relative inhibition potency by hapten inhibition assay relative to (2R,4S,5R,6R)-5-acetamido-2-(((2R,3R,4R,5R,6R)-5-acetamido-4-((2R,3R,4S,5S,6R)-4-((2S,4S,5R)-5-acetamido-2-carboxy-4-hydroxy-6-((1S,2S)-1,2,3-trihydroxypropyl)tetrahydro-2H-pyran-2-yloxy)-3,5-dihydroxy-6-(hydroxymethyl)tetrahydro-2H-pyran-2-yloxy)-3-hydroxy-6-(2-(trimethylsilyl)ethoxy)tetrahydro-2H-pyran-2-yl)methoxy)-4-hydroxy-6-((1S,2R)-1,2,3-trihydroxypropyl)tetrahydro-2H-pyran-2-carboxylic acid. It counts as cell-based. The gist of the method:
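Hapten inhibition: oligosaccharide added to wells with immobilized Neu5Ac, then Fc-MAGd1-3 precomplexed with alkaline phosphatase-labelled anti-Fc antibody; overnight at 4 °C, washed, bound MAG read by initial rate of fluorescein release from fluorescein diphosphate. IC50 from at least eight concentrations, at least three independent titrations; rIP calculated against the reference compound included in each test.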
As to `CC(=O)N[C@H]1[C@H](OCC[Si](C)(C)C)O[C@H](CO[C@H](C)C(=O)O)[C@H](O)[C@@H]1O[C@@H]1O[C@H](CO)[C@H](O)[C@H](O[C@]2(C(=O)O)C[C@H](O)[C@@H](NC(C)=O)[C@H]([C@@H](O)[C@H](O)CO)O2)[C@H]1O`, the Ratio IC50 was determined as 0.17.

In the case of `CC(=O)N[C@H]1[C@H]([C@@H](O)[C@H](O)CNC(=O)c2ccccc2)O[C@@](O[C@H]2[C@@H](O)[C@@H](CO)O[C@@H](O[C@H]3[C@@H](O)[C@@H](CO)O[C@@H](OCC[Si](C)(C)C)[C@@H]3O)[C@@H]2O)(C(=O)O)C[C@@H]1O`, the Ratio IC50 came out at 61.5.

For the compound `CC(=O)N[C@H]1[C@H]([C@@H](O)[C@H](O)CO)O[C@@](O[C@H]2[C@@H](O)[C@@H](CO)O[C@@H](O[C@@H]3CCO[C@H](COCc4ccc(-c5ccccc5)cc4)[C@@H]3O)[C@@H]2O)(C(=O)O)C[C@@H]1O`, the Ratio IC50 was 1.25.

For `CC(=O)N[C@H]1[C@H]([C@@H](O)[C@H](O)CNC(=O)c2ccc(Cl)cc2)O[C@@](O[C@H]2[C@@H](O)[C@@H](CO)O[C@@H](O[C@@H]3CCO[C@H](COCc4ccc(-c5ccccc5)cc4)[C@@H]3O)[C@@H]2O)(C(=O)O)C[C@@H]1O`, the Ratio IC50 was found to be 377.

Consider `CC(=O)N[C@H]1[C@H]([C@@H](O)[C@H](O)CNC(=O)c2ccccc2)O[C@@](O[C@H]2[C@@H](O)[C@@H](CO)O[C@@H](O[C@@H]3CCO[C@H](COCc4ccc(-c5ccccc5)cc4)[C@@H]3O)[C@@H]2O)(C(=O)O)C[C@@H]1O`, for which the Ratio IC50 was determined as 314.

As for `CC(=O)N[C@H]1[C@H]([C@@H](O)[C@H](O)CO)O[C@@](O[C@H]2[C@@H](O)[C@@H](CO)O[C@@H](O[C@@H]3CCO[C@H](CO[C@@H](Cc4ccccc4)C(=O)O)[C@@H]3O)[C@@H]2O)(C(=O)O)C[C@@H]1O`, the Ratio IC50 came out at 0.4.

Consider `CC(=O)N[C@H]1[C@H]([C@@H](O)[C@H](O)CO)O[C@@](O[C@H]2[C@@H](O)[C@@H](CO)O[C@@H](O[C@@H]3CCO[C@H](CO)[C@@H]3O)[C@@H]2O)(C(=O)O)C[C@@H]1O`, for which the Ratio IC50 is 0.76.

Take `CC(=O)N[C@H]1[C@H](OCC[Si](C)(C)C)O[C@H](CO)[C@H](O)[C@@H]1O[C@@H]1O[C@H](CO)[C@H](O)[C@H](O[C@]2(C(=O)O)C[C@H](O)[C@@H](NC(C)=O)[C@H]([C@@H](O)[C@H](O)CO)O2)[C@H]1O`: the Ratio IC50 is 0.26.

With `CC(=O)N[C@H]1[C@H]([C@@H](O)[C@H](O)CO)O[C@@](O[C@H]2[C@@H](O)[C@@H](CO)O[C@@H](O[C@@H]3CCO[C@H](CO[C@H](C)C(=O)O)[C@@H]3O)[C@@H]2O)(C(=O)O)C[C@@H]1O`, the Ratio IC50 was determined as 0.98.

On to `CC(=O)N[C@H]1[C@H]([C@@H](O)[C@H](O)CO)O[C@@](O[C@H]2[C@@H](O)[C@@H](CO)O[C@@H](O[C@H]3[C@@H](O)[C@@H](CO)O[C@@H](OCC[Si](C)(C)C)[C@@H]3O)[C@@H]2O)(C(=O)O)C[C@@H]1O`, for which the Ratio IC50 is 0.3.

On to `CC(=O)N[C@H]1[C@H]([C@@H](O)[C@H](O)CO)O[C@@](O[C@H]2[C@@H](O)[C@@H](CO)O[C@@H](O[C@@H]3CCO[C@H](COCc4ccccc4)[C@@H]3O)[C@@H]2O)(C(=O)O)C[C@@H]1O`, for which the Ratio IC50 was determined as 0.59.

For the compound `CC(=O)N[C@H]1[C@H]([C@@H](O)[C@H](O)CO)O[C@@](O[C@H]2[C@@H](O)[C@@H](CO)O[C@@H](O[C@@H]3CCO[C@H](CO[C@@H](C)C(=O)O)[C@@H]3O)[C@@H]2O)(C(=O)O)C[C@@H]1O`, the Ratio IC50 stood at 1.24.

In the case of `CC(=O)N[C@H]1[C@H]([C@@H](O)[C@H](O)CO)O[C@@](OC[C@H]2O[C@@H](OCC[Si](C)(C)C)[C@H](O)[C@@H](O[C@@H]3O[C@H](CO)[C@H](O)[C@H](O[C@]4(C(=O)O)C[C@H](O)[C@@H](NC(C)=O)[C@H]([C@@H](O)[C@H](O)CO)O4)[C@H]3O)[C@H]2O)(C(=O)O)C[C@@H]1O`, the Ratio IC50 amounted to 0.3.

Consider `CC(=O)N[C@H]1[C@H](OCC[Si](C)(C)C)O[C@H](CO[C@@H](C)C(=O)O)[C@H](O)[C@@H]1O[C@@H]1O[C@H](CO)[C@H](O)[C@H](O[C@]2(C(=O)O)C[C@H](O)[C@@H](NC(C)=O)[C@H]([C@@H](O)[C@H](O)CO)O2)[C@H]1O`, for which the Ratio IC50 was 0.31.

As for `CC(=O)N[C@H]1[C@H](OCC[Si](C)(C)C)O[C@H](CO[C@@H](Cc2ccccc2)C(=O)O)[C@H](O)[C@@H]1O[C@@H]1O[C@H](CO)[C@H](O)[C@H](O[C@]2(C(=O)O)C[C@H](O)[C@@H](NC(C)=O)[C@H]([C@@H](O)[C@H](O)CO)O2)[C@H]1O`, the Ratio IC50 is 0.4.
